Among the data in ChEMBL document CHEMBL1136721, “QSAR and classification of murine and human soluble epoxide hydrolase inhibition by urea-like compounds” (J Med Chem, 2003) are IC50 values, retold here.

Test [1] deals with T1, Bifunctional epoxide hydrolase 2 (Homo sapiens, UniProt P34913).
T1 sequence (P34913 whole entry): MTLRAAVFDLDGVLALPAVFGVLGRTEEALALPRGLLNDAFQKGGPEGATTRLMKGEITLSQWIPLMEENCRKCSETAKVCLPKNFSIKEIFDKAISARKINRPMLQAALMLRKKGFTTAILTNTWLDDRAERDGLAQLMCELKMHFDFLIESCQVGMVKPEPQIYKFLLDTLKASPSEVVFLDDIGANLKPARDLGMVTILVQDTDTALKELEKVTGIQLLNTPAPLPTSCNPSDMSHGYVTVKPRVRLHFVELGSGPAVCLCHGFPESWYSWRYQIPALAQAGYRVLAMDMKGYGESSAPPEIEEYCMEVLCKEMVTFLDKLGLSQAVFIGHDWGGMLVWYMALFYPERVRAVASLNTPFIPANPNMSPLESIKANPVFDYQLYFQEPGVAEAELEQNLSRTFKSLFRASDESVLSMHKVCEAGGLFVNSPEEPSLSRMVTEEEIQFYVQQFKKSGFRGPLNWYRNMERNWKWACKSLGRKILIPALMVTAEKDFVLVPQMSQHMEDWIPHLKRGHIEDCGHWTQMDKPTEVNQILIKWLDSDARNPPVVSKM
The experiment in a line: Inhibitory activity against human soluble epoxide hydrolase; N/A = could not be determined because of above the highest concentration (500 uM) of inhibitor tested. A digest of the protocol:
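Recombinant human sEH made in baculovirus and affinity-purified (at least 97% pure, no detectable esterase or glutathione transferase activity). 0.20 µM enzyme preincubated with inhibitor for 5 min at 30 °C in pH 7.4 sodium phosphate buffer. Substrate: 40 µM racemic 4-nitrophenyl-trans-2,3-epoxy-3-phenylpropyl carbonate. 4-Nitrophenolate read at 405 nm over 1 min. Triplicate runs; top concentration 500 µM. IC50 by regression of at least five points, with at least two on each side in the linear region.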

Test [2] has as its target T2, Bifunctional epoxide hydrolase 2 (Mus musculus, UniProt P34914).
T2 sequence (P34914 whole entry): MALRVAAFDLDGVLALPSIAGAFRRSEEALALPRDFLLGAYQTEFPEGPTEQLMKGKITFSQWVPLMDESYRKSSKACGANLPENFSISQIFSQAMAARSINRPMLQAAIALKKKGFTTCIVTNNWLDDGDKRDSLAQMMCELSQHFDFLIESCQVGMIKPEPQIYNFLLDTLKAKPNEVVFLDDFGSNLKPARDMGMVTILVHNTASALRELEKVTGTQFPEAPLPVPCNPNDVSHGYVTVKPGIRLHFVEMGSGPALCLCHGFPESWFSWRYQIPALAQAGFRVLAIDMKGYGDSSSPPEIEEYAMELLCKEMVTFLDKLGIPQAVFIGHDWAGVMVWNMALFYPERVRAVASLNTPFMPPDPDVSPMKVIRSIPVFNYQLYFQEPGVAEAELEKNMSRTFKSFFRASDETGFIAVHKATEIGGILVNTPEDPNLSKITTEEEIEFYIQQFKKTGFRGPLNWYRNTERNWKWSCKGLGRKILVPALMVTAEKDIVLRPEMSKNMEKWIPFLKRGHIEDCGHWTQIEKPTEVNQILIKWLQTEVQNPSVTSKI
Nature of the test: Inhibitory activity against murine soluble epoxide hydrolase; N/A = could not be determined because of above the highest concentration (500 uM) of inhibitor tested. A digest of the protocol: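 Mouse sEH expressed in baculovirus and affinity-purified (at least 97% pure by SDS-PAGE, no esterase or glutathione transferase activity). 0.10 µM enzyme held with inhibitor 5 min at 30 °C in pH 7.4 sodium phosphate buffer. Then 40 µM racemic 4-nitrophenyl-trans-2,3-epoxy-3-phenylpropyl carbonate added; 4-nitrophenolate followed at 405 nm for 1 min. Done in triplicate up to 500 µM inhibitor. IC50 regressed from at least five points bracketing the midpoint.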

For the compound `CCCCCCNC(=O)NC`, the IC50 result in test [1] is on record as “Not Active”.

Take `CN(C)C(=O)N(CCCCCC(=O)O)c1ccc(Cl)c(Cl)c1`: the IC50 entry in test [1] and in test [2] was “Not Active” each time.
